Reference: ChEMBL document CHEMBL3758131, “Towards new 5-HT7 antagonists among arylsulfonamide derivatives of (aryloxy)ethyl-alkyl amines: Multiobjective based design, synthesis, and antidepressant and anxiolytic properties” (Eur J Med Chem, 2016)

Experiments:
[1] = target: T1, 5-hydroxytryptamine receptor 7 (Homo sapiens, UniProt P34969); experiment: Antagonist activity at human 5-HT7B receptor expressed in HEK293 cells assessed as inhibition of 5-CT-induced cAMP production after 30 mins by TR-FRET assay; assay type: functional, cell-based
T1 sequence (P34969 whole entry): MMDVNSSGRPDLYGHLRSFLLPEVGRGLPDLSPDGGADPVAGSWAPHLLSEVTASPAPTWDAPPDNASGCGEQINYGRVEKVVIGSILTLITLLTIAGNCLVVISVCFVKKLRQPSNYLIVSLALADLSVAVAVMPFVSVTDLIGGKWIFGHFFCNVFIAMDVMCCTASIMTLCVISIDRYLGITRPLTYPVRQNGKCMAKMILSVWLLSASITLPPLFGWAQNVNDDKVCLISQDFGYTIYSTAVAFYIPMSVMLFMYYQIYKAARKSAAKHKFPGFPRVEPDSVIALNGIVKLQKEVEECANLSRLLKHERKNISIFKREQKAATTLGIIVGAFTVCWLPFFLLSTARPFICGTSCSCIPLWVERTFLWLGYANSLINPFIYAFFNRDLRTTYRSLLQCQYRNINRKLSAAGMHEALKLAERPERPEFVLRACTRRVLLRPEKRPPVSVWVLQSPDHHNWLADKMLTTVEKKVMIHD
How it was run: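 HEK293 cells stably expressing human 5-HT7b, grown in DMEM with 10% dialyzed FBS and G418, then resuspended in HBSS with 5 mM HEPES, 0.5 mM IBMX and 0.1% BSA. 450 cells per well were incubated 30 min at room temperature with compound and 6.2 nM 5-CT. After lysis, cAMP was read by LANCE TR-FRET after 1 h. Triplicate, 8 concentrations (10^-11–10^-4 M). Kb = IC50/(1+A/EC50).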

Mus musculus [2] = experiment: Antidepressant activity in C57BL/6J mouse assessed as number of events at 0.625 mg/kg, ip measured over 6 mins by tail suspension test (reference value: 1325.1 +/- 77.8 to 1773.4 +/- 109.9); assay type: functional
[3] = target: T1, 5-hydroxytryptamine receptor 7; experiment: Antagonist activity at human 5-HT7B receptor expressed in […] cells assessed as inhibition of 5-CT induced cAMP production at 10^-6 M after 30 mins by TR-FRET assay; assay type: functional, cell-based
Mus musculus [4] = experiment: Toxicity in ip dosed albino Swiss mouse assessed as effect on spontaneous locomotory activity at MED measured over 2 to 6 mins; assay type: organism-based; settings: in vivo
How it was run: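 Male Albino Swiss mice (22–28 g) received drug i.p. 60 min before testing, in 1% aqueous Tween 80 or distilled water. Each mouse was habituated alone in a plastic cage for 30 min, then ambulation was counted from 2 to 6 min. Groups of 6–10 animals, each used once.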

Mus musculus [5] = experiment: Anxiolytic activity in ip dosed albino Swiss mouse assessed as increase in number of shocks accepted measured over 1 min, 15 secs by four plates test; assay type: functional; settings: read-out: MED
How it was run: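 Male Albino Swiss mice, ip injection 60 min before test. Four-plate cage; after 15 s of habituation, each plate-to-plate crossing during a 1-min session is punished with a 0.8 mA, 0.5 s foot shock, followed by a 3-s shock-free interval. Number of shocks accepted is counted.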

Mus musculus [6] = experiment: Toxicity in ip dosed C57BL/6J mouse assessed as effect on spontaneous locomotory activity at MED measured over 1 min 15 secs; assay type: organism-based; settings: in vivo
Mus musculus [7] = experiment: Antidepressant activity in C57BL/6J mouse assessed as number of events at […] mg/kg, ip measured over 6 mins by tail suspension test (reference value: 1325.1 +/- 77.8 to 1773.4 +/- 109.9); assay type: functional

O=S(=O)(NC1CCN(CCOc2ccccc2C2CCCC2)CC1)c1cccc(F)c1
Kb [1]: 0.085 µM
Activity (Mus musculus [2]): 1446.8
inhibition [3]: 90%
Activity (Mus musculus [4]): Non-toxic
minimal effective dose (Mus musculus [5]): 1.25 mg/kg
Activity (Mus musculus [6]): Non-toxic
Activity (Mus musculus [7]): 1595.4
